Key:
[1] = target: Human immunodeficiency virus type 1 protease (Human immunodeficiency virus 1, UniProt Q72874); experiment: In vitro inhibition of HIV-1 protease.
Outline: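 HPLC-monitored cleavage of peptide H2N-Val-Ser-Gln-Asn-(β-naphthylalanine)-Pro-Ile-Val-OH (0.45 mM final) by purified recombinant HIV-1 protease (1-10 nM final; E. coli maltose-binding-protein fusion, cleaved off, 99% pure). Buffer 50 mM sodium acetate, 1 mg/mL BSA, pH 5.5; DMSO stock. 30 min at 37 °C, quenched with phosphoric acid. Screened at 0.1, 1, 10 μM, then IC50 from five concentrations.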

[2] = test system: Human immunodeficiency virus 1; experiment: Inhibition of viral replication by XTT endpoint; assay type: functional; settings: read-out: ED50 (the source's name)
Outline: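 CEM-SS cells (5000/well) in RPMI with 10% fetal calf serum infected with HIV-1 RF at multiplicity 0.04; compound from DMSO stock, final DMSO at most 0.125%. After 6 days at 37 °C, XTT/PMS added for 4 h; formazan read at 450 nm against 650 nm reference. ED50 = concentration restoring formazan in infected cells to 50% of control cells; mean of two determinations.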

[3] = The oral bioavailability was measured on rats after oral administration; assay type: ADME, organism-based; settings: rat, in vivo, read-out: Bioavailabiility
Outline: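 Male Sprague-Dawley rats (200-350 g), jugular cannula placed the day before, fasted overnight, water ad libitum. [3H]-labelled compound 1.3 μmol/kg iv and po (n = 3 per route, TLRC plasma assay), or unlabelled 9 μmol/kg iv and 22 μmol/kg oral (n = 2 per route, LC/MS/MS). Dosing was iv in ethanol over 5 min and oral by gavage as 0.2% CMC suspension or ethanol solution.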

[4] = The biological half life (t1/2) was measured on rats after intravenous administration; assay type: ADME, organism-based; settings: rat, in vivo
Outline: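 Male Sprague-Dawley rats (200–350 g), jugular-cannulated, fasted overnight, given an ethanol solution infused iv over 5 min: [3H] compound at 1.3 μmol/kg (n = 3) or unlabeled at 9 μmol/kg (n = 2). Plasma measured by radio-TLC or LC/MS/MS. Half-life by model-independent analysis; mean ± SEM, n = 5.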

Pepsin A = Pepsin A (Sus scrofa, UniProt P00791); experiment: The inhibitory concentration value was measured on porcine pepsin at 31000 nM
Outline: (§1)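 Spectrophotometric assay at 37 °C in 0.1 M formate, pH 3, with chromogenic peptide H-Pro-Thr-Glu-Phe-p-nitro-Phe-Arg-Leu-OH at 0.32 mM final. Reaction started with enzyme: 0.36 units of human liver cathepsin D or 0.03 units of porcine stomach pepsin. Absorbance at 310 nm followed for 20 min; buffer-only controls; highest concentration tested 31000 nM.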

[5] = test system: Human immunodeficiency virus 2; experiment: The concentration was measured on HIV-2CBL-20 virus; assay type: functional; settings: read-out: ED50 (the source's name)
Outline: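 HIV-2 CBL-20 infection of CEM-SS cells (5000/well) at multiplicity 0.04, in RPMI with 10% fetal calf serum; final DMSO at most 0.125%. Incubated 6 days at 37 °C, 5% CO2, then 4 h with XTT/PMS; absorbance at 450 nm (650 nm reference). ED50 from formazan relative to uninfected controls; n = 7.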

[6] = The maximum plasma concentration was measured on rats after oral administration; assay type: ADME, organism-based; design: route oral; settings: rat
Outline: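 Fasted male Sprague-Dawley rats dosed by gavage as a suspension in 0.2% carboxymethyl cellulose or an ethanol solution: [3H] compound at 1.3 μmol/kg (n = 3) or unlabeled at 22 μmol/kg (n = 2). Plasma quantified by thin-layer radiochromatography (LLOQ 1 nM) or LC/MS/MS (LLOQ 10 nM). Cmax given as mean ± SEM, n = 5.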

Cathepsin D = Cathepsin D (Homo sapiens, UniProt P07339); experiment: The inhibitory concentration value was measured on Human cathepsin D at 31000 nM; outline: as §1
[7] = test system: Human immunodeficiency virus 1; experiment: The concentration was measured on HIV-1 IIIB virus; assay type: functional; settings: read-out: ED50 (the source's name)
Outline: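 Human PBMCs, PHA-stimulated, infected with HIV-1 IIIB at m.o.i. 0.001–0.02 and kept with graded compound. Half the medium was replaced with fresh compound-containing medium on day 3. p24 in supernatant measured by ELISA at day 7; ED50 = dose giving 50% p24 reduction relative to control wells; n = 2.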

Renin = target: T1, Renin (Homo sapiens, UniProt P00797); experiment: The inhibitory concentration value was measured on Human renin at 100000 nM
T1 sequence (P00797 whole entry): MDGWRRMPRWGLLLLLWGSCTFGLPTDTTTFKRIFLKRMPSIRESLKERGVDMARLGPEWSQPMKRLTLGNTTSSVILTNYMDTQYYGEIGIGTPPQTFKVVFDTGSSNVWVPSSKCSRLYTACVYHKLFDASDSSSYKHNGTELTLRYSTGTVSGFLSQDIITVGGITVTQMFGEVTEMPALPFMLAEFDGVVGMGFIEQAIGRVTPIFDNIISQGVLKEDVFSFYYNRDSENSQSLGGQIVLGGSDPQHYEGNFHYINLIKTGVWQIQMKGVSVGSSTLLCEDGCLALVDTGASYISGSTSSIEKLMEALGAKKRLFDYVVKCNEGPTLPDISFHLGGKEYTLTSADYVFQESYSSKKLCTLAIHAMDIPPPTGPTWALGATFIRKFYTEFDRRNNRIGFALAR

Chain of Cathepsin D (P07339 65-162 limits assumed): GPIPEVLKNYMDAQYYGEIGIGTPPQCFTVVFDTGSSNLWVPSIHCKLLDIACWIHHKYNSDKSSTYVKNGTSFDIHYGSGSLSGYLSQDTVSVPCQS
Chain of Cathepsin D (P07339 169-412 limits assumed): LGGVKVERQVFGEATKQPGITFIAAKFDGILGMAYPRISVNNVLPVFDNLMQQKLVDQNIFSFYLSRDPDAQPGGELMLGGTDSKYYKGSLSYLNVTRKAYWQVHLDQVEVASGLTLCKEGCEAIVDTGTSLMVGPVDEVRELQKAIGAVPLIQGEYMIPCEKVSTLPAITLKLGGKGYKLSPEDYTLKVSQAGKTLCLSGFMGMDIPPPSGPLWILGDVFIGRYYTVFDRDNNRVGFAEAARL
Chain of Pepsin A (P00791 whole entry): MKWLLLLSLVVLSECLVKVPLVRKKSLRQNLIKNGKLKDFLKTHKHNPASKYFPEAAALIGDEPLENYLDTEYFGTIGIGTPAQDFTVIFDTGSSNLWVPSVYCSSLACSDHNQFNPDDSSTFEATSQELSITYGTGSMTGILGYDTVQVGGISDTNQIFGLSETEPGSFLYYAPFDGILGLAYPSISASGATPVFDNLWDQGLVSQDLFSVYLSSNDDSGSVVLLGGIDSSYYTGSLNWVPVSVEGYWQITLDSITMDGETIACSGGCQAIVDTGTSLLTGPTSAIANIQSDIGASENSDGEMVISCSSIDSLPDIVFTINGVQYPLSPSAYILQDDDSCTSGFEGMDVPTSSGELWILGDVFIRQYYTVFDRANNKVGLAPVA

| SMILES | IC50 [1] [nM] | EC50 [2] [nM] | also measured |
| --- | --- | --- | --- |
| CC(C)(C)OC(=O)N[C@H](CCNC[C@@H](O)[C@H](Cc1ccccc1)NC(=O)OC(C)(C)C)Cc1ccccc1 | 2900 |  |  |
| CC(C)(C)OC(=O)N[C@@H](Cc1ccccc1)[C@H](O)CNC[C@H](O)[C@H](Cc1ccccc1)NC(=O)OC(C)(C)C | 4500 |  |  |
| CN(C(=O)OC(C)(C)C)[C@@H](Cc1ccccc1)[C@H](O)CNC[C@@H](O)[C@H](Cc1ccccc1)NC(=O)OC(C)(C)C | 8500 | > 3000 |  |
| CC(C)(C)OC(=O)N[C@@H](Cc1ccccc1)[C@@H](O)CNC[C@H](O)[C@H](Cc1ccccc1)NC(=O)OC(C)(C)C | > 10000 |  |  |
| CC(C)(C)OC(=O)N[C@@H](Cc1ccccc1)[C@H](O)CNC[C@@H](O)[C@H](Cc1ccccc1)NC(=O)SC(C)(C)C | 700 | 800 |  |
| CC(C)(C)OC(=O)N[C@@H](Cc1ccccc1)[C@H](O)CNC[C@@H](O)[C@@H](Cc1ccccc1)NC(=O)OC(C)(C)C | 10000 |  |  |
| CCC(C)C(NC(=O)OC(C)(C)C)[C@H](O)CNC[C@@H](O)C(NC(=O)OC(C)(C)C)[C@@H](C)CC (single isomer, unassigned) | 4500 | 5300 |  |
| CO[C@H](CNC[C@@H](O)[C@H](Cc1ccccc1)NC(=O)OC(C)(C)C)[C@H](Cc1ccccc1)NC(=O)OC(C)(C)C | > 10000 |  |  |
| O=C(N[C@@H](Cc1ccccc1)[C@H](O)CNC[C@@H](O)[C@H](Cc1ccccc1)NC(=O)OCc1ccccc1)OCc1ccccc1 | 3400 | > 5000 |  |
| CC(C)(C)OC(=O)N[C@@H](Cc1ccccc1)[C@H](O)CNC[C@@H](O)[C@H](Cc1ccccc1)NC(=O)OC(C)(C)C | 125 | 80 | bioavailability [3]: 40%; half-life [4]: 4.2 h; IC50 (Pepsin A): > 31000 nM; EC50 [5]: 170 nM; Cmax [6]: 240 nM; IC50 (Cathepsin D): > 31000 nM; EC50 [7]: 25 nM; IC50 (Renin): > 100000 nM |
| CC(C)(C)OC(=O)N[C@@H](Cc1ccccc1)[C@H](O)COC[C@@H](O)[C@H](Cc1ccccc1)NC(=O)OC(C)(C)C | > 10000 |  |  |
| CC(C)(C)COC(=O)N[C@@H](Cc1ccccc1)[C@H](O)CNC[C@@H](O)[C@H](Cc1ccccc1)NC(=O)OCC(C)(C)C | 6000 |  |  |
| CC(C)(C)OC(=O)N[C@@H](Cc1ccccc1)[C@H](O)CNC[C@H](O)[C@@H](Cc1ccccc1)NC(=O)OC(C)(C)C | > 10000 |  |  |
| CC(C)(C)OC(=O)N[C@@H](Cc1ccccc1)[C@@H](O)CNCC(O)[C@@H](Cc1ccccc1)NC(=O)OC(C)(C)C (stereo not given in full) | > 10000 |  |  |
| CC(C)(C)OC(=O)NC(Cc1ccc(O)cc1)[C@H](O)CNC[C@@H](O)[C@H](Cc1ccccc1)NC(=O)OC(C)(C)C (stereo not given in full) | 100 | 60 |  |
| CC(C)(C)OC(=O)NC(CC1CCCCC1)[C@H](O)CNC[C@@H](O)C(CC1CCCCC1)NC(=O)OC(C)(C)C (stereo not given in full) | 800 | 660 |  |
| CC(C)(C)NC(=O)N[C@@H](Cc1ccccc1)[C@H](O)CNC[C@@H](O)[C@H](Cc1ccccc1)NC(=O)OC(C)(C)C | 400 | 160 |  |
| CN(CC(O)[C@H](Cc1ccccc1)NC(=O)OC(C)(C)C)C[C@@H](O)[C@H](Cc1ccccc1)NC(=O)OC(C)(C)C (stereo not given in full) | > 10000 |  |  |
| CC(C)(C)CC(=O)N[C@@H](Cc1ccccc1)[C@H](O)CNC[C@@H](O)[C@H](Cc1ccccc1)NC(=O)OC(C)(C)C | 4000 | 1200 |  |
| CC(C)OC(=O)N[C@@H](Cc1ccccc1)[C@H](O)CNC[C@@H](O)[C@H](Cc1ccccc1)NC(=O)OC(C)C | 900 | 1000 |  |
| CC(C)(C)OC(=O)NC(CCc1ccccc1)[C@H](O)CNC[C@@H](O)[C@H](Cc1ccccc1)NC(=O)OC(C)(C)C (stereo not given in full) | 500 | 690 |  |
